Sampled rows, rich in hits. Any-hit rate of the full collection: about 6.4%.
Ecoli WT expand: growth inhibitors of wild-type E. coli, primary screen, strain BW25113, expanded library, OD600; growth inhibition, % at 100 µM; OD600 absorbance; hit rate 0.15% among 98,000; AID 710, 2007;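 active means growth inhibition above about 50% at one test dose, limit read from the data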;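 further: growth measured after 20 h incubation at 37 °C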
Fibroblast inh: antiproliferative effect on LL 47 fibroblasts – human, LL 47 cells, CellTiter-Glo luminescence, primary screen. viability, % at 10 µM. LL 47 human lung fibroblast viability, ATP luminescence; active compounds read low. hit rate 1.1% among 85,000. AID 719, 2007;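 active means viability at or below 50% in the single dose screen; inactive means viability above 50%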;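 further: compound exposure lasted 72 h before the ATP readout; 100% = median luminescence of untreated cell-only wells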
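Times – overnight cell rest, 72 h compound treatment at 37 °C · Test system – human lung fibroblast line LL 47, low passage · Amount – 1,150 cells in each well · Controls – cell-only wells, no compound · Doses – 0.1% DMSO in all compound wells · Measured by – CellTiter-Glo luminescence · Buffer or medium – IMEM plus 15% FBS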
Jurkat tox 60K: cytotoxicity toward Jurkat T cells, primary screen, cytotoxicity control, cell-based, Jurkat E6.1, 60K MLSMR library. Jurkat E6.1 viability, ATP luminescence, 48 h. hit rate 1.2% among 56,000. inhibition, % at 4 µM. AID 463, 2006;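 active means inhibition above the mean inhibition of all tested compounds plus 3 SD, cut at about 28% in these data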
tolC growth inh: growth inhibitors of E. coli tolC mutant, primary screen, strain BW25113 ΔtolC::kan, 384-well | hit rate 2.2% among 65,000 | growth inhibition, % at 10 µM (by protocol) | OD615 | AID 573, 2007;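 active means growth inhibition at or above a cutoff equal to the mean over every tested compound plus 3 SD, cut at about 60% in these data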;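 further: growth measured after 20 h incubation at 37 °C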
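Test system: tolC-deleted E. coli BW25113; medium: LB with kanamycin 50 µg/mL; compound: single-point testing at 10 µM; incubation: 20 h compound exposure of bacteria at 37 °C; signal: OD at 615 nm; evaluation: growth inhibition in percent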
H69AR growth 86K: proliferation blockers of H69AR lung cancer cells, primary screen, cell-based, human, 86K library; viability, % at 10 µM; hit rate 6% among 85,000; H69AR lung tumor viability, ATP luminescence, 72 h; active compounds read low;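 active means viability at or below 40%; inactive means viability above 40%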;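 further: multidrug resistant small cell line overexpressing MRP-1 efflux transporter; 100% = mean luminescence of untreated control wells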
HUVEC inhibit: inhibitors of HUVEC proliferation, primary screen, cell-based, 384-well; hit rate 1.1% among 86,000; viability, % at 10 µM (by protocol); CellTiter-Glo luminescence, 72 h; active compounds read low;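 active means viability at or below 30%; inactive means viability above 30%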;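 further: 100% = median luminescence of DMSO-only cell control wells on each plate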
* = called active by the depositor; . = no result given.

SMILES	Ecoli WT expand	Fibroblast inh	Jurkat tox 60K	tolC growth inh	H69AR growth 86K	HUVEC inhibit
Cc1snc(S(=O)(=O)Cc2ccccc2Cl)c1C#N	1.0	.	.	.	.	.
C=CCn1c(O)c(N=NC(=S)Nc2ccc(OC)cc2)c2ccccc21	.	53.6	.	.	35.0*	50.4
NNc1ncnc2c1cnn2-c1ccccc1	11.0	91.5	.	.	20.3*	72.9
O=C(c1ccccc1)c1nn(-c2ccccc2)c(=O)cc1C(F)(F)F	9.0	.	.	.	.	.
CN(C)c1ccc(/C=N/c2cc(-c3ccccc3)nn2-c2ccccc2)cc1	-9.0	.	.	.	.	.
Cc1ccc2oc(=O)n(Cc3ccccc3OC(C)C)c2c1	4.0	95.8	0.0	98.9*	.	88.1
CCOc1ccccc1C1CC(=O)NC2=C1C(=O)CCC2 (stereo not drawn)	1.0	81.3	64.5*	-26.0	23.4*	64.5
COc1nnc(-c2ccc(N3CCCCC3)c(NC(=O)C3CCCCC3)c2)c2ccccc12	-4.0	98.1	.	.	8.7*	65.6
Cc1cc(NC(=O)c2ccccc2)sc1C	54.0*	96.1	4.7	97.8*	76.1	80.1
COc1ccc(NC(=O)c2oc3ccccc3c2NC(=O)COc2ccccc2OC)c(OC)c1	-9.0	71.2	-8.8	-13.7	19.1*	7.2*
Cc1nc(N[C@@H](Cc2ccccc2)C(=O)O)c2oc3ccccc3c2n1	5.0	111.6	.	.	91.2	96.9
Clc1ccc(-n2ncc3c(NCc4ccco4)ncnc32)cc1	-11.0	80.4	.	2.4	11.7*	75.0
Cc1ccccc1NC(=O)C1CCN(c2cc(-c3ccccc3)nc3ncnn23)CC1	.	89.6	.	.	37.3*	104.1
O=C1C(=C2CCCCC2)SC(=S)N1Cc1ccco1	-8.0	94.0	9.7	21.5	10.8*	81.5
CCOC(=O)c1ccccc1NC1CC(=O)N(c2ccccc2C)C1=O (stereo not drawn)	1.0	100.5	1.4	1.0	96.7	102.9
O=C1CN(C(=O)c2cc(Br)c(Br)s2)c2ccccc2N1	-4.0	79.1	.	.	15.9*	41.8
CCc1ccc(-c2cn(-c3nc(C)cc(C)n3)c(=N)o2)cc1	-1.0	84.2	3.2	10.1	1.2*	58.6
Cc1csc(SCC(=O)Nc2sc3c(c2C#N)CCC3)n1	-10.0	93.6	.	.	31.6*	78.3
O=C(Nc1ccc(C(F)(F)F)cc1)c1cc(-c2cccnc2)nc2ccc(Br)cc12	-1.0	.	.	.	.	.
Cc1nc2ccc(C(C(F)(F)F)(C(F)(F)F)C(F)(F)F)cc2[nH]1	3.0	78.5	-2.9	99.5*	93.8	79.3
O=C(Nc1ccc(O)cc1)c1cc2n(n1)C(C(F)(F)F)CC(c1ccco1)N2 (stereo not drawn)	-3.0	90.3	17.0	10.2	.	71.5
CCc1nc(SCC(=O)NCc2ccc(F)cc2)c2c(=O)n(C)c(=O)n(C)c2n1	3.0	104.2	.	.	86.5	83.2
Cc1ccnc(NS(=O)(=O)c2ccc(NS(=O)(=O)c3ccccc3)cc2)n1	.	97.2	.	.	76.3	99.7
COc1cc(OC)cc(C(=O)Nc2nc3ccccc3[nH]2)c1	-10.0	74.1	.	.	30.1*	76.9
CCN(CC)c1ccc(C2C(C(=O)OC(C)C)C(=O)CC(C)(O)C2C(=O)OC(C)C)cc1 (stereo not drawn)	5.0	.	.	.	.	.
Cc1cnc(NC(=O)CCCc2nc3ccccc3s2)s1	-7.0	35.2*	.	.	71.3	29.6*
CCCn1c(SCC(=O)Nc2ccccc2Oc2ccccc2)n[nH]c1=O	4.0	102.4	.	.	51.7	102.6
Clc1ccc(-n2ncc3c(NCC4CCCO4)ncnc32)cc1 (stereo not drawn)	1.0	92.5	8.2	14.0	19.5*	61.3
CCCCn1c(=O)[nH]c(=O)c2c1nc(-c1ccc(-c3ccccc3Br)o1)n2CCOC	-19.0	39.3*	.	.	47.2	43.6
Cc1ccc(N=C(c2cccs2)N2CCOCC2)cc1	9.0	94.6	5.1	-19.2	92.3	97.6

Bioassay records as filed in PubChem.
